Measured values from different studies.
Compare with care: the assays were run in different laboratories.
RPS6KA5: Ribosomal protein S6 kinase alpha-5 (RPS6KA5, Homo sapiens, UniProt O75582)
RPS6KA5 N-terminal kinase domain: Ribosomal protein S6 kinase alpha-5, N-terminal kinase domain (RPS6KA5, Homo sapiens, UniProt O75582)
RPS6KA5 C-terminal kinase domain: Ribosomal protein S6 kinase alpha-5, C-terminal kinase domain (RPS6KA5, Homo sapiens, UniProt O75582)

Structure (SMILES) | target | observed | action | method | concentration | quantity | value
O=C1NC(=O)c2cc(Nc3ccc(F)cc3)c(Nc3ccc(F)cc3)cc21 | RPS6KA5 | cell-free assay | – | – | 0.5 µM | remaining signal | 93.6%
Cn1c(=O)n(-c2ccc(C(C)(C)C#N)cc2)c2c3cc(-c4cnc5ccccc5c4)ccc3ncc21 | RPS6KA5 | enzyme activity | inhibitor | – | 10 µM | remaining activity | 102%
CC(C)(C)c1nc(-c2cccc(NS(=O)(=O)c3c(F)cccc3F)c2F)c(-c2ccnc(N)n2)s1 | RPS6KA5 | enzyme activity | inhibitor | radiometric | 1 µM | remaining activity | 97%
Nc1ncnc2occ(-c3ccc(NC(=O)Nc4cc(C(F)(F)F)ccc4F)cc3)c12 | RPS6KA5 N-terminal kinase domain | cell-free assay | inhibitor | – | 20 µM | remaining signal | 2.2%
Cc1ccc(Nc2nccc(N(C)c3ccc4c(C)n(C)nc4c3)n2)cc1S(N)(=O)=O | RPS6KA5 | enzyme activity | inhibitor | – | 0.3 µM | inhibition | 6%
COc1ccc2cc(OCC3(C(=O)O)CN(C(=O)c4ccc(F)cc4)C3)ccc2c1 | RPS6KA5 N-terminal kinase domain | cell-free assay | – | competition with immobilised ligand | 1 µM | remaining binding | 100%
CN(c1nccc(-c2cnn3ncccc23)n1)C1CC1 | RPS6KA5 N-terminal kinase domain | binding | – | competition with immobilised ligand | 1 µM | remaining binding | 100%
CCc1ccccc1C(=O)Nc1n[nH]c2c(C)c(F)c(C3C(C#N)=C(C)N(C)C(C)=C3C#N)cc12 | RPS6KA5 C-terminal kinase domain | cell-free assay | – | competition with immobilised ligand | 1 µM | remaining binding | 90%
COc1cc(Nc2cnc(C#N)c(O[C@H](C)CN(C)C)n2)ncc1-c1cnn(C)c1 | RPS6KA5 | enzyme activity | inhibitor | radiometric | 10 µM | remaining activity | 41%
Nc1c(C(=O)NCc2ccc(C(=O)NCCCC3CCCCC3)cc2)cnn1-c1ccccc1 | RPS6KA5 N-terminal kinase domain | cell-free assay | – | competition with immobilised ligand | 0.1 µM | remaining binding | 94%
CCN(CC)CCNC(=O)c1c(C)[nH]c(/C=C2\C(=O)Nc3ccc(F)cc32)c1C | RPS6KA5 | cell-free assay | – | – | 0.5 µM | remaining signal | 60.1%
N[C@H]1CCN(c2nccc(-c3cnn4ncccc34)n2)C1 | RPS6KA5 C-terminal kinase domain | binding | – | competition with immobilised ligand | 1 µM | remaining binding | 100%
O=C(Nc1cnn(-c2csc(C(=O)NC3COC3)c2)c1)Nc1ccccc1Cl | RPS6KA5 | enzyme activity | inhibitor | – | 5 µM | remaining activity | 89.5%
CNCc1ccc(-c2cc(-c3nc(-c4ccc(S(=O)(=O)C(C)C)cc4)cnc3N)on2)cc1 | RPS6KA5 | enzyme activity | inhibitor | – | 2 µM | inhibition | 0%
Cc1cnc(NC2CCOCC2)nc1-n1cnc(C(=O)NC(CN)c2cc(F)cc(Cl)c2)c1 (stereo not drawn) | RPS6KA5 | enzyme activity | inhibitor | radiometric | 1 µM | remaining activity | 74%
Nc1nc(Nc2ccc(S(N)(=O)=O)cc2)nn1C(=O)c1c(F)cccc1F | RPS6KA5 | cell-free assay | – | – | 0.5 µM | remaining signal | 97.2%
COc1cc(Cl)c(C(=O)N[C@@H](CN[C@H]2CC[C@@H](N)CC2)Cc2ccc(C#N)cc2)cc1-c1ccc(CN[C@H](C)c2ccc(C)cc2)o1 | RPS6KA5 | enzyme activity | inhibitor | – | 1 µM | remaining activity | 85%
CC(C)(C)C(=O)c1sc(NC2CCCCC2)nc1N | RPS6KA5 | enzyme activity | inhibitor | – | 10 µM | remaining activity | 102%

Structure (SMILES) | target | observed | action | method | concentration | quantity | value
c1cnn2ncc(-c3ccnc(N4CCC45COC5)n3)c2c1 | RPS6KA5 C-terminal kinase domain | binding | – | competition with immobilised ligand | 1 µM | remaining binding | 100%
CC(C)(O)[C@H]1CC[C@H](Nc2ccc3ncc(-c4cccc(C(F)(F)F)c4)n3n2)CC1 | RPS6KA5 | enzyme activity | inhibitor | – | 1 µM | remaining activity | 98.9%
CC(=O)N1CCC(c2ccc(C(=O)NC3=NCCN3)cc2C(F)(F)F)CC1 | RPS6KA5 C-terminal kinase domain | cell-free assay | – | competition with immobilised ligand | 1 µM | remaining binding | 70%
Cc1ccc(C(=O)NCc2ccsc2)cc1C#Cc1cn(C(C)C)c2ncnc(N)c12 | RPS6KA5 | enzyme activity | inhibitor | – | 1 µM | activity vs control | 104%
CN1CC(Oc2cnc(C#N)cc2-c2ccn3nc(NC(=O)C4CC4)cc3c2)C1 | RPS6KA5 | enzyme activity | inhibitor | – | 1 µM | inhibition | -7%
Cc1ccc(C(=O)Nc2ccc(CN3CCN(C)CC3)c(C(F)(F)F)c2)cc1C#Cc1cnc2cccnn12 | RPS6KA5 | enzyme activity | inhibitor | – | 23.5 nM | remaining activity | 92%
C[C@H]1CCN(c2nccc(-c3cnn4ncccc34)n2)C1 | RPS6KA5 C-terminal kinase domain | binding | – | competition with immobilised ligand | 1 µM | remaining binding | 100%
C[C@@H]1CCN(C(=O)CC#N)C[C@@H]1N(C)c1ncnc2[nH]ccc12 | RPS6KA5 | cell-free assay | inhibitor | – | 0.5 µM | remaining signal | 94.8%
Cc1nc(C2CCN(C(=O)c3ccc(OC(F)(F)F)cc3N)CC2)c2ncc(N3CCN(C)CC3)cc2n1 | RPS6KA5 N-terminal kinase domain | cell-free assay | – | competition with immobilised ligand | 1 µM | remaining binding | 100%
COc1cc2ncnc(Nc3ccc(Oc4ccccc4)cc3C)c2cc1OC | RPS6KA5 | enzyme activity | inhibitor | – | 1 µM | inhibition | 2%
CNC(=O)c1ccc(Nc2ncc(C(F)(F)F)c(NCc3nccnc3N(C)S(C)(=O)=O)n2)cc1 | RPS6KA5 N-terminal kinase domain | cell-free assay | – | competition with immobilised ligand | 0.1 µM | remaining binding | 81%
Nc1nc(NC2CCCCC2)sc1C(=O)c1ccccc1 | RPS6KA5 | enzyme activity | inhibitor | – | 10 µM | remaining activity | 122%
CC1CCCN1c1nccc(-c2cnn3ncccc23)n1 (stereo not drawn) | RPS6KA5 N-terminal kinase domain | binding | – | competition with immobilised ligand | 1 µM | remaining binding | 100%
Cc1cc(NC(=O)c2cccc3cc(-c4cccc5[nH]nc(N)c45)ccc23)ccc1F | RPS6KA5 | enzyme activity | inhibitor | – | 0.1 µM | activity vs control | 94%
O=C(O)[C@@H]1[C@@H](Cn2nnc3ccccc3c2=O)CC[C@H]1C(=O)c1ccc(OCCC2CCOCC2)cc1 | RPS6KA5 N-terminal kinase domain | cell-free assay | – | competition with immobilised ligand | 1 µM | remaining binding | 100%
CN(c1ncccc1CNc1nc(Nc2ccc3c(c2)CC(=O)N3)ncc1C(F)(F)F)S(C)(=O)=O | RPS6KA5 | enzyme activity | inhibitor | – | 1 µM | inhibition | 31.9%
CCS(=O)(=O)c1cc2cc(C[C@](O)(CC(C)(C)c3ccc(F)cc3C(N)=O)C(F)(F)F)[nH]c2cn1 | RPS6KA5 C-terminal kinase domain | cell-free assay | – | competition with immobilised ligand | 1 µM | remaining binding | 100%
CNC(=O)c1cc(Oc2ccc(NC(=O)Nc3ccc(Cl)c(C(F)(F)F)c3)cc2)ccn1 | RPS6KA5 | enzyme activity | inhibitor | – | 0.3 µM | inhibition | -5%
